{"source": "paper PMC5656813", "about": "(Arthritis & Rheumatology (Hoboken, N.j.), 2017)", "key": {"[1]": {"tested_on": "RA patients with an inadequate response to MTX", "experiment": "Study 2", "format": "in vivo, human", "in_short": "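Randomized, double-blind, placebo-controlled dose-ranging trial: 91 RA patients, 19 sites in 4 countries, 1:1:1:1:1 allocation. Patients had MTX for ≥12 weeks and a stable 7.5–25 mg/week dose for ≥4 weeks, continued throughout. Oral capsules once daily at 30, 75, 150 or 300 mg for 4 weeks. Read-outs: ACR responses, DAS28-CRP and HAQ DI change from baseline at week 4. Intent-to-treat population.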"}, "RA patients": {"tested_on": "RA patients", "experiment": "Studies 1 and 2, laboratory safety, hematology, vital signs, EKG", "format": "in vivo, human", "in_short": "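Both double-blind, placebo-controlled trials in RA patients on stable MTX. Oral capsules daily for 4 weeks, with 7–10-day follow-up: 200 mg once daily or 100 mg twice daily (study 1); 30, 75, 150 or 300 mg once daily (study 2). At every visit: AEs, vital signs, hematology, serum biochemistry, coagulation and urinalysis. EKG at baseline and follow-up, plus week 4 in study 1. Safety population, descriptive treatment-emergent AE summaries.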"}, "healthy volunteers": {"tested_on": "healthy volunteers", "details": "cited from earlier work"}}, "data": [{"smiles": "O=C(Nc1nc2cccc(-c3ccc(CN4CCS(=O)(=O)CC4)cc3)n2n1)C1CC1", "note": "[Filgotinib]", "values": [{"measurement": "HAQ DI score, mean change from baseline at week 4", "setting": "[1]; 150 mg once daily, study 2", "value": "−0.26"}, {"measurement": "Patient's assessment of pain, mean change from baseline at week 4", "setting": "[1]; 150 mg once daily, study 2", "value": "−14.07 0–10‐cm VAS"}, {"measurement": "Patient's global assessment of disease activity, mean change from baseline at week 4", "setting": "[1]; 150 mg once daily, study 2", "value": "−12.33 0–10‐cm VAS"}, {"measurement": "Physician's global assessment of disease activity, mean change from baseline at week 4", "setting": "[1]; 150 mg once daily, study 2", "value": "−24.87 0–10‐cm VAS"}, {"measurement": "Remission rate (DAS28‐CRP <2.6) at week 4", "setting": "[1]; 150 mg once daily, study 2", "value": "0 no. (%)"}, {"measurement": "SJC66, mean change from baseline at week 4", "setting": "[1]; 150 mg once daily, study 2", "value": "−10.52"}, {"measurement": "Serum CRP, mean change from baseline at week 4", "setting": "[1]; 150 mg once daily, study 2", "value": -20.50, "unit": "mg/L"}, {"measurement": "TJC68, mean change from baseline at week 4", "setting": "[1]; 150 mg once daily, study 2", "value": "−14.85"}, {"measurement": "patients achieving remission (DAS28‐CRP <2.6)", "setting": "[1]; 300 mg group, within 4 weeks", "value": "up to 25%"}, {"measurement": "ACR20 responders at week 4", "setting": "[1]; 300 mg once daily, study 2", "value": "13 (65.0) no. (%)"}, {"measurement": "ACR50 responders at week 4", "setting": "[1]; 300 mg once daily, study 2", "value": "9 (45.0) no. (%)"}, {"measurement": "DAS28‐CRP, mean change from baseline at week 4", "setting": "[1]; 300 mg once daily, study 2", "value": "−2.25"}, {"measurement": "EULAR cumulative score, good/moderate, at week 4", "setting": "[1]; 300 mg once daily, study 2", "value": 80.0, "unit": "%"}, {"measurement": "HAQ DI score, mean change from baseline at week 4", "setting": "[1]; 300 mg once daily, study 2", "value": "−0.68"}, {"measurement": "Patient's assessment of pain, mean change from baseline at week 4", "setting": "[1]; 300 mg once daily, study 2", "value": "−29.85 0–10‐cm VAS"}, {"measurement": "Patient's global assessment of disease activity, mean change from baseline at week 4", "setting": "[1]; 300 mg once daily, study 2", "value": "−25.85 0–10‐cm VAS"}, {"measurement": "Physician's global assessment of disease activity, mean change from baseline at week 4", "setting": "[1]; 300 mg once daily, study 2", "value": "−29.20 0–10‐cm VAS"}, {"measurement": "Remission rate (DAS28‐CRP <2.6) at week 4", "setting": "[1]; 300 mg once daily, study 2", "value": "5 (25.0) no. (%)"}, {"measurement": "SJC66, mean change from baseline at week 4", "setting": "[1]; 300 mg once daily, study 2", "value": "−8.48"}, {"measurement": "Serum CRP, mean change from baseline at week 4", "setting": "[1]; 300 mg once daily, study 2", "value": -20.98, "unit": "mg/L"}, {"measurement": "TJC68, mean change from baseline at week 4", "setting": "[1]; 300 mg once daily, study 2", "value": "−14.68"}, {"measurement": "patients achieving an ACR20 response", "setting": "[1]; study 2, 300 mg, week 4", "value": 65, "unit": "%"}, {"measurement": "Creatinine, mean change, day 28", "setting": "RA patients; 30 mg once daily", "value": 1.47, "unit": "µmol/L"}, {"measurement": "HDL cholesterol, mean change, day 28", "setting": "RA patients; 30 mg once daily", "value": 0.03, "unit": "mmol/L"}, {"measurement": "Hemoglobin, mean change, day 28", "setting": "RA patients; 30 mg once daily", "value": "−0.3", "unit": "gm/liter"}, {"measurement": "LDL cholesterol, mean change, day 28", "setting": "RA patients; 30 mg once daily", "value": 0.25, "unit": "mmol/L"}, {"measurement": "Neutrophils, mean change, day 28", "setting": "RA patients; 30 mg once daily", "value": "-6.5e+08", "unit": "L⁻¹"}, {"measurement": "Platelets, mean change, day 28", "setting": "RA patients; 30 mg once daily", "value": "-1.8e+10", "unit": "L⁻¹"}, {"measurement": "Creatinine, mean change, day 28", "setting": "RA patients; 75 mg once daily", "value": 5.18, "unit": "µmol/L"}, {"measurement": "HDL cholesterol, mean change, day 28", "setting": "RA patients; 75 mg once daily", "value": 0.11, "unit": "mmol/L"}, {"measurement": "Hemoglobin, mean change, day 28", "setting": "RA patients; 75 mg once daily", "value": 2.0, "unit": "gm/liter"}, {"measurement": "LDL cholesterol, mean change, day 28", "setting": "RA patients; 75 mg once daily", "value": 0.14, "unit": "mmol/L"}, {"measurement": "Neutrophils, mean change, day 28", "setting": "RA patients; 75 mg once daily", "value": "-7.4e+08", "unit": "L⁻¹"}, {"measurement": "Platelets, mean change, day 28", "setting": "RA patients; 75 mg once daily", "value": "-3.5e+10", "unit": "L⁻¹"}, {"measurement": "Creatinine, mean change, day 28", "setting": "RA patients; 100 mg twice daily", "value": -6.98, "unit": "µmol/L"}, {"measurement": "HDL cholesterol, mean change, day 28", "setting": "RA patients; 100 mg twice daily", "value": 0.20, "unit": "mmol/L"}, {"measurement": "Hemoglobin, mean change, day 28", "setting": "RA patients; 100 mg twice daily", "value": 3.0, "unit": "gm/liter"}, {"measurement": "LDL cholesterol, mean change, day 28", "setting": "RA patients; 100 mg twice daily", "value": 0.07, "unit": "mmol/L"}, {"measurement": "Neutrophils, mean change, day 28", "setting": "RA patients; 100 mg twice daily", "value": "-1.45e+09", "unit": "L⁻¹"}, {"measurement": "Platelets, mean change, day 28", "setting": "RA patients; 100 mg twice daily", "value": "-3.5e+10", "unit": "L⁻¹"}, {"measurement": "Creatinine, mean change, day 28", "setting": "RA patients; 150 mg once daily", "value": 4.50, "unit": "µmol/L"}, {"measurement": "HDL cholesterol, mean change, day 28", "setting": "RA patients; 150 mg once daily", "value": 0.07, "unit": "mmol/L"}, {"measurement": "Hemoglobin, mean change, day 28", "setting": "RA patients; 150 mg once daily", "value": "−1.0", "unit": "gm/liter"}, {"measurement": "LDL cholesterol, mean change, day 28", "setting": "RA patients; 150 mg once daily", "value": 0.01, "unit": "mmol/L"}, {"measurement": "Neutrophils, mean change, day 28", "setting": "RA patients; 150 mg once daily", "value": "-1.37e+09", "unit": "L⁻¹"}, {"measurement": "Platelets, mean change, day 28", "setting": "RA patients; 150 mg once daily", "value": "-3.2e+10", "unit": "L⁻¹"}, {"measurement": "increase in HDL at week 4 versus baseline", "setting": "RA patients; 200 mg", "value": "~15", "unit": "%"}, {"measurement": "Creatinine, mean change, day 28", "setting": "RA patients; 200 mg once daily", "value": 5.47, "unit": "µmol/L"}, {"measurement": "HDL cholesterol, mean change, day 28", "setting": "RA patients; 200 mg once daily", "value": 0.16, "unit": "mmol/L"}, {"measurement": "Hemoglobin, mean change, day 28", "setting": "RA patients; 200 mg once daily", "value": 7.8, "unit": "gm/liter"}, {"measurement": "LDL cholesterol, mean change, day 28", "setting": "RA patients; 200 mg once daily", "value": -0.25, "unit": "mmol/L"}, {"measurement": "Neutrophils, mean change, day 28", "setting": "RA patients; 200 mg once daily", "value": "-1.21e+09", "unit": "L⁻¹"}, {"measurement": "Platelets, mean change, day 28", "setting": "RA patients; 200 mg once daily", "value": "-3.3e+10", "unit": "L⁻¹"}, {"measurement": "increase in HDL at week 4 versus baseline", "setting": "RA patients; 300 mg", "value": "> 30", "unit": "%"}, {"measurement": "Creatinine, mean change, day 28", "setting": "RA patients; 300 mg once daily", "value": 6.90, "unit": "µmol/L"}, {"measurement": "HDL cholesterol, mean change, day 28", "setting": "RA patients; 300 mg once daily", "value": 0.48, "unit": "mmol/L"}, {"measurement": "Hemoglobin, mean change, day 28", "setting": "RA patients; 300 mg once daily", "value": 4.4, "unit": "gm/liter"}, {"measurement": "LDL cholesterol, mean change, day 28", "setting": "RA patients; 300 mg once daily", "value": 0.37, "unit": "mmol/L"}, {"measurement": "Neutrophils, mean change, day 28", "setting": "RA patients; 300 mg once daily", "value": "-1.13e+09", "unit": "L⁻¹"}, {"measurement": "Platelets, mean change, day 28", "setting": "RA patients; 300 mg once daily", "value": "-5.8e+10", "unit": "L⁻¹"}, {"measurement": "decrease in neutrophils from baseline", "setting": "RA patients; doses of ≥75 mg", "value": "14–24%"}, {"measurement": "lymphocytes and lymphocyte subpopulations", "setting": "RA patients; during filgotinib treatment", "value": "unaffected"}, {"measurement": "liver function tests (transaminases)", "setting": "RA patients; in vivo", "value": "lack of changes"}, {"measurement": "neutropenia", "setting": "RA patients; in vivo", "value": "no neutropenia"}, {"measurement": "reticulocytes", "setting": "RA patients; in vivo", "value": "absence of effects"}, {"measurement": "vital signs values and EKG parameters", "setting": "RA patients; in vivo", "value": "No clinically relevant trends or changes"}, {"measurement": "inhibition of JAK pathways in PD assays", "setting": "healthy volunteers; healthy volunteers, daily doses of ≥100 mg", "value": "Significant inhibition of JAK‐1 pathways but not JAK‐2"}, {"measurement": "tolerability and safety in healthy volunteers", "setting": "healthy volunteers; up to 10 days, doses up to 450 mg once daily", "value": "well tolerated and safe"}]}]}
